Five compounds from ChEMBL document CHEMBL1138093, “C-(4,5,6-trimethoxyindan-1-yl)methanamine: a mescaline analogue designed using a homology model of the 5-HT2A receptor” (J Med Chem, 2006) can be followed below.

Experiment [1] addresses T1, 5-hydroxytryptamine receptor 2A (Rattus norvegicus, UniProt P14842). The experiment is described as follows: Displacement of [125I]DOI from rat 5HT2A receptor. An outline of the steps:
(§1)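 Stably transfected cells expressing rat 5-HT2A or 5-HT2C were serum-starved 5 h and pelleted. Binding used 50 mM Tris, 0.5 mM EDTA, 10 mM MgCl2, pH 7.4, incubated 60 min at 25 °C. Bound was separated by filtration onto PEI-soaked GF/B filters, then scintillation counting. Values came from competition curves.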

In experiment [2] the target is 5-hydroxytryptamine receptor 2A (Rattus norvegicus) (UniProt P14842). The experiment is described as follows: (§2) Activity at rat 5HT2A receptor assessed as 5-HT-stimulated IP3 accumulation. The experiment is classed as functional. An outline of the steps:
(§3)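 Rat 5-HT2A-expressing stable cell line, seeded and assayed at 70% confluence. Cells were labeled 18-20 h with [3H]myoinositol at 1.0 µCi/mL, then pretreated 15 min with 10 µM pargyline/10 mM LiCl. Drug exposure was 30 min at 37 °C under 5% CO2. The assay was stopped with 10 mM formic acid, and [3H]inositol phosphates were isolated on Dowex-1 columns.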

For experiment [3], the target named is T1, 5-hydroxytryptamine receptor 2A. Described as §2. The experiment is classed as functional. An outline of the steps: as §3
Experiment [4] addresses T2, 5-hydroxytryptamine receptor 2C (Rattus norvegicus, UniProt P08909).
T2 sequence (P08909 whole entry): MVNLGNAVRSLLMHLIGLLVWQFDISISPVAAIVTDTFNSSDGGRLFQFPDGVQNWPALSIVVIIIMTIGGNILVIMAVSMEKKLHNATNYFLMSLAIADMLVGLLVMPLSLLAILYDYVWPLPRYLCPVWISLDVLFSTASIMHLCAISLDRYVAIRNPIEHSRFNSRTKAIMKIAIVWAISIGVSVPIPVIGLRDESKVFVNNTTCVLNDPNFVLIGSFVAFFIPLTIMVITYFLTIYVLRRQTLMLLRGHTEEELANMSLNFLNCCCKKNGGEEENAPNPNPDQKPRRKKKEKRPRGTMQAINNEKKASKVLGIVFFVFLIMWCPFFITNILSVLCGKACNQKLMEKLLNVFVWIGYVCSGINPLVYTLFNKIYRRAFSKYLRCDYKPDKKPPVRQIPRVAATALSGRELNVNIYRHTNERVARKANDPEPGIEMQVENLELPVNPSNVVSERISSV
The experiment is described as follows: Displacement of [125I]DOI from rat 5HT2C receptor. An outline of the steps:
as §1

The species entered for a further experiment is Rattus norvegicus. The experiment is described as follows: Hallucinogenic activity in rat. The experiment is classed as functional. The following applies: for ED50: Rattus norvegicus. An outline of the steps:
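Rats were trained to discriminate saline from LSD tartrate (186 nmol/kg ip). The read-out was presses on the drug lever. […] At least 59% gave partial substitution.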

T1 sequence (P14842 whole entry): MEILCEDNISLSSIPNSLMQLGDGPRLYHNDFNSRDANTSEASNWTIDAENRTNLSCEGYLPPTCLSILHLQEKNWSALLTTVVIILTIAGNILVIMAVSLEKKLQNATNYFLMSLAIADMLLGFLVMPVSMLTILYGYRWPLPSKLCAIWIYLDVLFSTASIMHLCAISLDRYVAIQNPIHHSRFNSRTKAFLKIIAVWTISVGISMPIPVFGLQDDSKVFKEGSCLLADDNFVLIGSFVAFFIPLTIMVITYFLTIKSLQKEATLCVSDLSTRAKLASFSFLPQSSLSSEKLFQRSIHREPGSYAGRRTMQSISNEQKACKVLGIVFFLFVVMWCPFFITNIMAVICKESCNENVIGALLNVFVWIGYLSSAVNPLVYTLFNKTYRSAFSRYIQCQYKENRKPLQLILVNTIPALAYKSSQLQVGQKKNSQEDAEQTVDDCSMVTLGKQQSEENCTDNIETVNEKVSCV
Sequence of 5-hydroxytryptamine receptor 2A (Rattus norvegicus) (P14842 whole entry): as above

In experiment [1], `COc1cc2c(c(OC)c1OC)CC[C@@H]2CN` returned an inhibition constant (Ki) of 1120 nM. Also, the Activity in experiment [2] came to 59%. Moreover, the EC50 in experiment [3] was greater than 50000 nM.
`COc1cc2c(c(OC)c1OC)CC[C@H]2CN`: the Ki in experiment [1] was determined as 69 nM. Further, the Activity in experiment [2] was 88%. Besides, in experiment [3], the EC50 amounted to 3200 nM.
In the case of `COc1cc2c(c(OC)c1OC)CCC2CN` (racemic), the figures for the Ki in experiment [1] and in experiment [4] were 130 nM and 60 nM, respectively. For the same compound, in experiment [2], the Activity came out at 83%. Also, in experiment [3], the EC50 amounted to 6100 nM. In the experiment filed under Rattus norvegicus, this compound displayed an ED5 of 6.6 µmol/kg.
Regarding `CCN(CC)C(=O)[C@@H]1C=C2c3cccc4[nH]cc(c34)C[C@H]2N(C)C1` [LYSERGIDE], the Activity in experiment [2] amounted to 20%. In the experiment listed under Rattus norvegicus, this compound came in with a median effective dose (ED50) of 0.037 µmol/kg.
In the case of `COc1cc(CCN)cc(OC)c1OC` [MESCALINE], the inhibition constant Ki in experiment [1] came to 360 nM; in experiment [4], 380 nM. Further, in experiment [2], the Activity came to 86%. Besides, in experiment [3], the EC50 turned out to be 11300 nM. Besides, the ED50 in the experiment filed under Rattus norvegicus came out at 34 µmol/kg.

The term Ki denotes the equilibrium dissociation constant of an inhibitor or competing ligand from its target. The term EC50 denotes the concentration giving half of the maximal effect. By ED50 is commonly meant the midpoint of the dose-response relation. A lower ED50 goes with greater potency.
